High-throughput results as filed in PubChem.
CendR NRP1 mod = NRP-1/CendR interaction modulation; FAM-RPARPAR peptide binding to NRP-1, fluorescence polarization; inhibition, % at 25 µM; hit rate 0.85% among 360,000;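 active = inhibition or corrected inhibition above about 18%, plus a signal ratio from 0.5 to 1.5, limit read from the data, passing the limit was not always enough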
SENP1 inh = blocks the human SENP1 SUMO protease catalytic domain | Q9P0U3 | AID 624204 | hit rate 0.21% among 360,000 | inhibition, % at 10 µM | recombinant SENP1 catalytic domain, CyPet-SUMO1-YPet FRET cleavage;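 active = inhibition at least 30% at 10 µM, raw YFP signal under a set limit, fluorescence ratio 0.5 to 1.5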;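 also: 0% = enzyme with DMSO and 100% = no enzyme wells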
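Compound: 10 µM single point, 0.5% DMSO; Test system: hSENP1 catalytic domain, recombinant; Timing: 50 min reaction at room temperature; Technique: FRET, CFP and YFP emission; Control set: no-enzyme wells low, DMSO-plus-enzyme wells high control.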
SENP8 block-1 = SENP8 (human) protease inhibition | Q96LD8 | recombinant SENP8, Nedd8 substrate fluorescence | inhibition, % at 20 µM | hit rate 0.64% among 360,000; in the data active = inhibition mostly above about 40%, no sharp cut-off; inactive = mostly below about 27%
SENP8 block-2 = inhibitors of human SENP8 protease; Q96LD8; purified SENP8, Z-RLRGG-aminoluciferin cleavage, luminescence; inhibition, % at 10 µM; hit rate 1.2% among 330,000; in the data active = inhibition above about 50%
SENP7 block = blocks the human protease SENP7. Q9BQF6. recombinant SENP7, Z-RLRGG-aminoluciferin luminescence, 40 min. inhibition, % at 5 µM. hit rate 1.5% among 330,000. AID 434973;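 active = inhibition above about 50% at the single test dose, limit read from the data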;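 also: plate controls were DMSO with enzyme for no effect and no enzyme buffer wells for full effect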
Target sequence (Q9BQF6 706-1050 limits assumed): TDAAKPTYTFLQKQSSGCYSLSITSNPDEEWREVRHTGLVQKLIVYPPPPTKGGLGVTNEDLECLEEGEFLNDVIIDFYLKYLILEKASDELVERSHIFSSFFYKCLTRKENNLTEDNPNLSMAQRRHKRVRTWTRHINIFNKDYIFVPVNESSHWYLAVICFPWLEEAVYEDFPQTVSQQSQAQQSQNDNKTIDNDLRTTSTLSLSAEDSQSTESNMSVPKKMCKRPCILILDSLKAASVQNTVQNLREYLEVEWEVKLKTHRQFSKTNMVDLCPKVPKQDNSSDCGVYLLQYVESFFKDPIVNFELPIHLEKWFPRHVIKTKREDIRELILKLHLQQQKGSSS
SENP6 inh = blocks the human protease SENP6; Q9GZR1; Recombinant SENP6 catalytic domain, aminoluciferin luminescence; inhibition, % at 10 µM; hit rate 1.8% among 330,000;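 active = inhibition above about 50% at the single tested dose, limit read from the data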;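 also: plate controls were DMSO wells with enzyme for no effect and DMSO wells lacking enzyme for full effect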
SENP8 conf = human SENP8 inhibition, confirmed | shares compounds with SENP7 block | Recombinant SENP8, Z-RLRGG-aminoluciferin luminescence, 60 min | inhibition, % at 12.5 µM | hit rate 40% among 6,200;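 active = mean inhibition across replicates above about 50%, limit read from the data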
SENP6 conf = confirmation of human SENP6 protease inhibitors; shares compounds with SENP7 block; recombinant SENP6, Z-RLRGG-aminoluciferin luminescence; inhibition, % at 12.5 µM; hit rate 58% among 6,200; AID 488915
SENP7 confirm = human SENP7 inhibition, confirmed | AID 488917 | recombinant SENP7, Z-RLRGG-aminoluciferin luminescence, 40 min | shares compounds with SENP7 block | inhibition, % at 12.5 µM | hit rate 69% among 6,200
Casp3 select = inhibits human caspase-3 in SENP selectivity test; shares compounds with SENP7 block; purified caspase-3, Z-DEVD-aminoluciferin luminescence, 60 min; hit rate 60% among 6,200; AID 488918; inhibition, % at 12.5 µM;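 active = mean inhibition above about 50%, limit read from the data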;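 also: plate controls were enzyme with DMSO for no effect and wells without caspase-3 for full effect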
Target sequence (P42574 28-227 limits assumed): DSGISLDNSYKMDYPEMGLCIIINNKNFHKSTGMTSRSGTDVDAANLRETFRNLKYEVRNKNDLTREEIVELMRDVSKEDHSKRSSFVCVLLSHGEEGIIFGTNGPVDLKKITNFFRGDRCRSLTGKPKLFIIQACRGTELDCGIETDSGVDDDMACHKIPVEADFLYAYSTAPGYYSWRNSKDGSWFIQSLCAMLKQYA
Luc interf = luminescence interference (SENP counter-screen); shares compounds with SENP7 block; Pre-incubated SENP8/Z-RLRGG-aminoluciferin, luciferase luminescence interference; inhibition, % at 12.5 µM; AID 488919; hit rate 39% among 6,200;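 active = mean inhibition above about 50% when retested at one dose, limit read from the data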;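 also: plate controls were DMSO wells with completed reaction for no effect and substrate without enzyme for full effect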
Active calls of the source: *; . = no result given. An excerpt weighted towards active compounds, which were near 3.3% of everything screened.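 The calls were made as follows, unless noted: active = mean inhibition above about 50% in the one-dose retest (limit read from the data); inactive = the rest.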

SMILES | CendR NRP1 mod | SENP1 inh | SENP8 block-1 | SENP8 block-2 | SENP7 block | SENP6 inh | SENP8 conf | SENP6 conf | SENP7 confirm | Casp3 select | Luc interf
CC(=O)c1c(C)[nH]c(C(=O)Nc2ccc3c(c2)OCCO3)c1C | 1.5 | 1.1 | 16.3 | 23.1 | 57.5* | 57.6* | 57.1* | 53.3* | 83.8* | 75.1* | 59.7*
CC(=O)c1cccc2c(O)c(C3=Nc4ccccc4C3=O)[nH]c12 | -3.5 | -10.2 | -0.6 | 59.1* | 13.0 | 54.5* | 48.3 | 59.5* | 42.8 | 46.0 | 18.7
C=C1CCN([C@@H](CC(C)C)C(=O)NCc2ccc(Cl)cc2)S(=O)(=O)c2ccccc21 | 17.8 | 1.3 | 14.6 | -11.3 | 7.4 | -8.2 | . | . | . | . | .
Fc1ccc(-c2nc3ccccc3[nH]2)cc1 | -6.6 | -0.9 | 9.5 | 64.4* | 83.4* | 83.1* | -7.3 | 64.1* | 88.9* | 83.6* | 72.0*
CCc1ccc2oc(-c3ccc(OC)cc3)cc(=Nc3c(C)n(C)n(-c4ccccc4)c3=O)c2c1 | -12.8 | -1.5 | -447.7 | 84.5* | 98.7* | 96.6* | 22.9 | 20.0 | 15.6 | 48.2 | 19.8
COc1ccc(OC)c(NC(=O)C(=O)N/N=C/c2ccccc2[N+](=O)[O-])c1 | -3.8 | 0.8 | 16.2 | -3.9 | 92.4* | -6.7 | 7.4 | 7.8 | 7.0 | 3.8 | 3.1
COc1ccc(O)c(/C=N/N2CCCCC2)c1 | -2.7 | 1.3 | 26.1 | 77.0* | 83.4* | 80.0* | 77.6* | 80.5* | 96.0* | 87.7* | 69.2*
O=C(CCCc1ccccc1)c1ccccc1 | -1.1 | 1.5 | 10.9 | 59.1* | 60.0* | 79.8* | -6.5 | 46.5 | 86.1* | 40.4 | 10.9
CC(C)COc1ccc(-c2nnc(-c3ccco3)o2)cc1 | -6.6 | 0.1 | -244.2 | 59.0* | 94.2* | 94.2* | 5.7 | 73.5* | 62.5* | 63.9* | 48.1
C/C(CC(=O)Nc1ccc(F)cc1)=N\NC(=O)c1ccccn1 | -3.1 | 0.4 | 30.4 | -6.2 | -0.4 | -23.6 | . | . | . | . | .
Nc1ccc2nc(-c3ccccc3)sc2c1 | -6.3 | -54.8 | -288.9 | 96.4* | 98.1* | 97.7* | 98.3* | 99.6* | 102.7* | 98.0* | 96.6*
Cc1ccc(Nc2nc3nonc3[nH]c2=O)cc1C | 8.3 | -3.6 | 6.9 | 47.8 | 38.9 | 70.4* | 65.3* | 62.3* | 80.4* | 64.2* | 71.7*
O=C(CCCC(=O)c1ccc(O)cc1)c1ccc(O)cc1 | 7.9 | 0.8 | 15.7 | 88.6* | 73.8* | 93.0* | 91.5* | 91.5* | 100.7* | 92.4* | 91.5*
COc1cc(/C=N/O)ccc1OCc1ccc(Cl)cc1 | . | . | . | 42.8 | 58.7* | 75.1* | 64.1* | 63.6* | 86.2* | 41.8 | 67.8*
OC(CN1C2=NCCN2c2ccccc21)c1ccccc1 (stereo unspecified) | -15.7 | 0.6 | 5.6 | 4.8 | 0.7 | 10.2 | . | . | . | . | .
O[C@@H]1C[C@H](c2ccc(Cl)cc2)N(Cc2cccs2)C[C@H]1n1cc(C2CC2)nn1 | -13.1 | -0.3 | 17.3 | . | . | . | . | . | . | . | .
c1ccc2c3c(cc(N4CCOCC4)c2c1)OC1(N2CCOCC2)CCCCC1O3 (stereo unspecified) | -7.4 | -0.3 | -290.2 | 37.8 | 44.8 | 80.0* | 11.4 | 17.6 | 11.1 | 3.9 | 3.0
c1ccc(COc2ccc3nocc3c2)cc1 | 4.7 | -2.7 | -27.5 | 89.7* | 89.7* | 93.0* | 85.5* | 89.5* | 100.2* | 91.1* | 83.6*
Nc1nc2ccccc2n1/N=C/c1ccc2c(c1)OCO2 | -2.5 | 1.0 | 5.9 | 84.2* | 90.0* | 90.4* | 86.1* | 86.5* | 97.6* | 85.5* | 82.0*
O=C(Nc1ccc(-c2nc3ccccc3s2)c(OC(=O)c2ccccc2)c1)c1ccccc1 | 13.3 | 1.5 | 16.2 | 4.6 | 64.9* | 6.3 | 5.4 | 1.7 | -6.2 | -3.7 | -12.4
O=C(Nc1ccc(N2CCCCC2)cc1)C(Cl)c1ccccc1 (stereo unspecified) | 0.6 | 0.1 | 12.5 | 34.5 | 53.8* | 61.4* | 13.8 | 15.2 | 15.4 | 27.5 | 25.6
O=C(Oc1ccc(-c2ccccc2)cc1)c1ccco1 | -0.7 | 0.6 | 20.0 | . | . | . | . | . | . | . | .
Cc1ccc(-n2ncc3ccccc3c2=O)cc1Cl | -9.7 | -1.0 | -18.3 | 37.0 | 40.6 | 45.3 | . | . | . | . | .
Cc1noc(NS(=O)(=O)c2ccc(NC(=O)Nc3ccc(Cl)c(Cl)c3)cc2)c1C | -19.0 | 0.2 | 20.9 | 81.7* | 15.7 | 86.2* | 89.0* | 89.0* | 95.0* | 50.7* | 85.4*
CC1(C)CC(=O)c2c(O)cc(OCC(=O)NCCc3ccc(S(N)(=O)=O)cc3)cc2O1 | -12.7 | 0.1 | 34.2 | -7.1 | 10.2 | -18.6 | . | . | . | . | .
SMILES | CendR NRP1 mod | SENP1 inh | SENP8 block-1 | SENP8 block-2 | SENP7 block | SENP6 inh | SENP8 conf | SENP6 conf | SENP7 confirm | Casp3 select | Luc interf
Cc1ccc(-n2nnc3c(SCC(=O)NCc4ccco4)ncnc32)cc1 | -22.8 | -0.3 | 13.0 | 0.4 | 9.6 | 10.6 | . | . | . | . | .
CCCOc1ccc(C(=O)Nc2ccc(Cl)cn2)cc1 | -12.9 | 1.9 | 7.2 | 71.1* | 83.8* | 78.0* | 21.3 | 22.6 | 50.5* | 39.5 | 20.4
COc1ccc([C@@H]2C[C@H]3CN(c4ccccc4)C(=O)[C@]34CCCN24)c(OC)c1OC | -49.8 | 1.7 | 5.0 | -0.9 | 12.9 | -4.6 | . | . | . | . | .
Cc1ccc(-c2noc(CSc3ccccc3)n2)cc1 | -1.5 | -1.7 | 16.0 | 37.2 | 52.5* | 75.7* | 50.8* | 60.5* | 80.9* | 42.6 | 44.8
N#Cc1c(N2CCCC(O)C2)nc(N)c2c(N)nc3c(c12)CC(=O)N3C12CC3CC(CC(C3)C1)C2 (stereo unspecified) | -47.0 | -20.2 | -303.4 | 96.7* | 64.1* | 95.7* | -21.4 | 4.7 | -3.7 | -5.9 | -4.8
CC1=CN2C(=N)/C(=C/c3ccco3)C(=O)N=C2S1 | -10.5 | -1.9 | 25.8 | 14.3 | 38.3 | 52.4* | 32.4 | 28.3 | 71.3* | 73.5* | 2.1
CC(C)C[C@@H](CN1CCC[C@H]1CN1C(=O)C(=O)NC[C@@H]1Cc1ccc(O)cc1)N1C[C@H](Cc2ccccc2)N(CC2CCCCCC2)C(=O)C1=O | -21.6 | 0.7 | 18.5 | . | . | . | . | . | . | . | .
N#Cc1c(C(F)(F)F)cc(=O)n2c1[nH]c1ccccc12 | 2.3 | -26.9 | -288.5 | 71.2* | 2.5 | 83.0* | 3.4 | 75.3* | 91.4* | 78.9* | 76.5*
